# Laboratory results taken from the EternaBench riboswitch data.
# System: MS2 coat protein
# Experiment: apparent Kd, MS2 coat protein; higher = weaker binding; RNA-MaP array; FMN 200 µM where present
# Outline: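 Green signal was scaled to red-channel RNA signal and control-cluster median Fmax, and the apparent Kd was taken as the median of filtered per-cluster binding-curve fits. The binding series used SNAP-549-labelled MS2 coat protein from 0.7 or 1.5 nM, doubling to 3 µM, on designs transcribed by stalled E. coli RNA polymerase on Illumina sequencing-chip clusters. Each series ran without and then with constant ligand in 100 mM Tris-HCl pH 7.5, 80 mM KCl, 4 mM MgCl2, BSA, DTT, yeast tRNA and Tween-20.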
# [1] = designed as: ON switch for flavin mononucleotide, no ligand
# [2] = ligand present: flavin mononucleotide, designed as: ON switch for flavin mononucleotide
# [3] = designed as: OFF switch for flavin mononucleotide, no ligand
# [4] = ligand present: flavin mononucleotide, designed as: OFF switch for flavin mononucleotide
Sequence,apparent Kd [1],apparent Kd [2],apparent Kd [3],apparent Kd [4]
GGAGCACGCACAGGAUAUCCGGCGGCGCUCGUCGGAGAAGGGUGACAUGAGGAUCACCCAUGUACGUGCAACUUAGUUUAAGAG,37.1 nM,29.6 nM,–,–
UGCCGUUUAGGAUAUACAUGAGGAUCACCCAUGUGACAAACAUAUUUUACAAAACCAUGUAGAAGGAAACGGCA,–,–,97.4 nM,468 nM
AGCUACGUUUCGUAGCAGUGUCAUCGAGAAGGCCCUUACAUGACAACAUGAGGAUCACCCAUGUGGGAGGAUAUCGAUGAUACA,11.4 nM,8.98 nM,–,–
ACAUAGUGAGGAUAUGCUGCUCGUCACUUGCGUGAUGAGUAGCAGAAGGCACAUGAGGAUCACCCAUGUAAAAA,–,–,40.5 nM,55 nM
GUUGUGUAUGUAGGAUAUGCGAAGCAAAGCUUCGCAGAAGGACAUGAGGAUCACCCAUGUAUUGCGGUCUGCGUUCAGAUCGCU,–,–,43.5 nM,181 nM
AGAAAACAUGAGGAUCACCCAUGUGAGGAUAUCGAUGUCCAAGGGCGGGUGCGGGACUCGAGAAGGCACUUGGA,–,–,76 nM,64.3 nM
GGACGUCACAUUAACAUGAGGAUCACCCAUGUCUCUAGACAUGAGGAUAUGGAUCCUAAUUGGAUCCAGAAGGCAUGGACGUCC,1030 nM,143 nM,–,–
CCCUCACAUGAGGAUCACCCAUGUUAGGAUAUCUACCUGGAGCUUUGAUUAGCCCAACGGAGAAGGAACGUGCA,–,–,19 nM,18.7 nM
AGCUAGUGAGGAUAUACAAGAAUAUAAACGAACAUAAAGGGACAUGAGGAUCACCCAUGUAGAAGGCACUAGCA,–,–,37.6 nM,243 nM
GUUAGACAUGAGGAUCACCCAUGUGAGGAUAUGAUGUGAAUAAAUAAUUAAUUAAGUAUCAGAAGGCACAUAUG,–,–,129 nM,149 nM
UGACCAGUCCAGAAGGUGACGUCUGCAACUAGUCAAGGAUAUGGGUUGGUUCACGGUCGGCUACAUGAGGAUCACCCAUGUACC,8.26 nM,5.87 nM,–,–
AAAAAGUCAGGAUAUACAAAAGUGCGAAAGCACAAAAGGAAACAUGAGGAUCACCCAUGUAGAAGGGACAAGAA,–,–,32.6 nM,27.5 nM
UAAUAAAACGAUCGGCGAUCCAAACAUGAGGAUCACCCAUGUAGAAGGGACUCUACAAAGUAGAGUCAGGAUAUACGAGAUCGA,–,–,11.9 nM,208 nM
AAAGACUAAGGAUAUACAUGAGGAUCACCCAUGUCUACCCACAUGCUGGUAUCAACCUGUAGAAGGUAGUUCAA,–,–,27.8 nM,85.9 nM
UUAAUUUUAUGAUAUUAUGACAUUAGAAGGCUGUACAUGUUGAUACAUGAGGAUCACCCAUGUAUAGAGGAUAUAGACAAUUUU,–,–,32.4 nM,63.9 nM
UAUUUUAACUAAGGAUAUCUGUAUUAUGUUGAAACAUGAGGAUCACCCAUGUUCAUGAUAUUAUAGGAGAAGGUAGAUGAAUAA,6.75 nM,6.01 nM,–,–
CGAUAGGACAGAGGAUAUACACAUGAGGAUCACCCAUGUGAUUACAACUCUUAAGAUUCAAACAUGUAGAAGGCUGUCCUAUCG,–,–,11.9 nM,30.4 nM
AAAAGCUCAGGAUAUACGGUCUGUUGUUGAAAAAGUAAAAAACAUGAGGAUCACCCAUGUAGAAGGGAGCGAAA,–,–,67.3 nM,159 nM
AGCUGUGGCCGAGGAUAUCUAAUAUCUCAAACCGAAAUAUAAUCGGACAUGAGGAUCACCCAUGUAGAGAAGGCGGUCUCAGCA,–,–,31.1 nM,85 nM
UCCGCUAUCUAGAAGGAUAUGCGUAUAUAAACAUGAGGAUCACCCAUGUACCGGCGAAAACCGGUGCAGAAGGUUUAGCUAGUGA,431 nM,65.7 nM,–,–
UAUAAGAACGAAGGAUAUGGUUACAUGAGGAUCACCCAUGUAUUAAUAUUGAUCUAUUUUUAUAACCAGAAGGUCGAGAGUAAA,–,–,27.4 nM,39.7 nM
GGGAGACAUGAGGAUCACCCAUGUGAAAACGUGCGAGGAUAUCAAUGGAAACCAUACUGUUGAGAAGGCGUUUGUC,100 nM,55 nM,–,–
AACAAUCUAUCUGAGGAUAUCAUGUCAAAGACAUGAGGAUCACCCAUGUACCAGGAAACUGGAUAUGAGAAGGCAGAUAGAUUGA,199 nM,22.8 nM,–,–
CGGUCGAUAUCAGGAUAUCGUUUAAUUACAUGAGGAUCACCCAUGUUGACAUGGAAUAUAACAUGCGAGAAGGGAUUACGAUCG,13.9 nM,9.85 nM,–,–
UGUGCGUAUGUGAGGAUAUGCUGGUCCUUGGAUCGGCAGAAGGCACAUGAGGAUCACCCAUGUGGUGUCGUUCU,–,–,389 nM,24.8 nM
UGAACUAUGUAGAAGGCCCAUAUCUAUAUUUAGGGAGGAUAUACAUGAGGAUCACCCAUGUAUAGAGCGGGUGGACCCGUCACU,–,–,39 nM,72.1 nM
GGAAAGUGAGGAUAUGCAUAACAAAUACAAAGAGAAACAAAGCAGAAGGCACAUGAGGAUCACCCAUGUAAACA,–,–,24.9 nM,25 nM
